Measured values taken from ChEMBL document CHEMBL1131230 (J Med Chem, 1998).

Legend:
[1] = system: GABA-A receptor; anion channel; test: In vitro inhibition of [35S]TBPS binding to Gamma-aminobutyric acid A (GABA-A) receptor of rat cerebral cortex (No displacement); format: tissue-based
[2] = target: GABA-A receptor; anion channel; test: Inhibition of [35S]TBPS binding to GABA-A receptor in rat cerebral cortex.; format: tissue-based
Summary of the method: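 Unwashed cortical membranes from male Sprague-Dawley rats (180-200 g), homogenized in 50 mM Tris-citrate pH 7.4 with […], centrifuged at 20000g and resuspended in buffer. Final 1 nM [35S]TBPS with 0.20-0.25 mg protein and NaCl, 90 min at 25 °C, then GF/B filtration and scintillation counting. Nonspecific binding defined with 100 µM picrotoxin.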

[3] = target: T1, GABA A receptor alpha-1/beta-1/gamma-2 (Homo sapiens) (UniProt P14867+P18507+P18505); test: Direct activation of chloride currents (percentage of 10 mM GABA response) in Xenopus laevis oocytes expressing human alpha-1-beta-1-gamma-2 GABA-A receptor subunits; format: functional, cell-based; settings: Oocyte
Summary of the method: (§1)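 Human α1, β1 and γ2 subunit cDNAs in pCDM8 (1.5 ng/30 nL) injected into nuclei of defolliculated stage V-VI Xenopus oocytes, which were cultured at 19 °C in supplemented MBS. Recording by two-electrode voltage clamp at -70 mV about 24 h after injection, with MBS perfusion at room temperature. Compounds came from 10 mM DMSO stocks diluted in MBS. Responses were normalized to a GABA control response, either EC20 or 10 mM GABA.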

[4] = target: T2, GABA A receptor alpha-1/beta-1/gamma-2 (Homo sapiens, UniProt P14867+P18505+P18507); test: Direct activation of chloride current in Xenopus laevis oocytes expressing human alpha-1-beta-1-gamma-2 GABA-A receptor subunits; format: functional, cell-based, Oocyte; summary of the method: as §1
T2 sequence (P14867 whole entry): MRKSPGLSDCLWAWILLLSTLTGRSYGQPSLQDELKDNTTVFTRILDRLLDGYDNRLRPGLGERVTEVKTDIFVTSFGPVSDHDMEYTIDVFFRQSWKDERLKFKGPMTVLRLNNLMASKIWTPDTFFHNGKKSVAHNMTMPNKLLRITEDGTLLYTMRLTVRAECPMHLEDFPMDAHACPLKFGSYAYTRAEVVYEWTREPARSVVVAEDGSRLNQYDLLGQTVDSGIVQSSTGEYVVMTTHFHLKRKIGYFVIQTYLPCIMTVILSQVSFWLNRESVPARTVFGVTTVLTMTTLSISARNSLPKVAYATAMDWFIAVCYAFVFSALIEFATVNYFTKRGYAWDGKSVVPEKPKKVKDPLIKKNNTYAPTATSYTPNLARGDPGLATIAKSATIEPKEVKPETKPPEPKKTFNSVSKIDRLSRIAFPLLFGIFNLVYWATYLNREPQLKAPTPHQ
T2 sequence (P18507 whole entry): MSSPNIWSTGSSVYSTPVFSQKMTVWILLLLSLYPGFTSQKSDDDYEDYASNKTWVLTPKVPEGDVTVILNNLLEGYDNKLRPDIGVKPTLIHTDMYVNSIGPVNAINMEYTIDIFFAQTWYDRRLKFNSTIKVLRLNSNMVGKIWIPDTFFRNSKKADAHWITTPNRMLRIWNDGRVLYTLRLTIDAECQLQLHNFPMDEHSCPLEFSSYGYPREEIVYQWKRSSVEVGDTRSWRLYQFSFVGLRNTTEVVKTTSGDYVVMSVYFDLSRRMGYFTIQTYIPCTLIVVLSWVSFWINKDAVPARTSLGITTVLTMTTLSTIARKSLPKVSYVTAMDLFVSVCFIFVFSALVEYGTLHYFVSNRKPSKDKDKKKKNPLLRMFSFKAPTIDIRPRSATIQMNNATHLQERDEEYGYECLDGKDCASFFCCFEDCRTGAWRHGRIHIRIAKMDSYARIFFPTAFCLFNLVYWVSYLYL
T2 sequence (P18505 whole entry): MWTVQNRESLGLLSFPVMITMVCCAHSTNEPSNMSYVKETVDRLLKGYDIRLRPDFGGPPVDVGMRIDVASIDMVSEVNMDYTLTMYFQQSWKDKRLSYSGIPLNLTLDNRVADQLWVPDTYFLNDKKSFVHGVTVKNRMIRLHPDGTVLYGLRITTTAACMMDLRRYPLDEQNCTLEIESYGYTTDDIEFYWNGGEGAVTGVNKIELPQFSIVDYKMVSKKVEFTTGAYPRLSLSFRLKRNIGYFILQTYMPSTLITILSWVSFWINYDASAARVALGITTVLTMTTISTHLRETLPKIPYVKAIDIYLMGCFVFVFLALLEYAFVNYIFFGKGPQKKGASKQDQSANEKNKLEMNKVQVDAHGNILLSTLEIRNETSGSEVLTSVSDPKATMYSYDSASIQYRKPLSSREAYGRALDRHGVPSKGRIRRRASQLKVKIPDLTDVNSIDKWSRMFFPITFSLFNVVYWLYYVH

[5] = target: T1, GABA A receptor alpha-1/beta-1/gamma-2 (Homo sapiens); test: Modulation of GABA-induced chloride currents (percentage of GABA EC20 response) against human alpha-1-beta-1-gamma-2 GABA-A receptor subunits expressed in Xenopus laevis oocytes; format: functional, cell-based; settings: Oocyte; summary of the method: as §1
[6] = target: T2, GABA A receptor alpha-1/beta-1/gamma-2; test: Modulation of GABA-induced chloride currents in Xenopus laevis oocytes expressing human alpha-1-beta-1-gamma-2 GABA-A receptor subunits; format: functional, cell-based, Oocyte; summary of the method: as §1
[7] = Partition coefficient (logP); format: physicochemical; settings: octanol/water

In the case of `CC(C)c1cccc(C(C)C)c1OC(=O)CN1CCOCC1`, the IC50 [1] is reported as “Not Active”.

With `CC(C)c1cc(Br)cc(C(C)C)c1O` the IC50 [2] was 1.07 µM, the Max activation [3] was 34% and the EC50 [4] was 38 µM. The Max potentiation [5] was 223%, the EC50 [6] was 12 µM and the logP [7] was 5.49.

`CC(C)c1cc(CN(C)C)cc(C(C)C)c1O` showed an IC50 [2] of 739 µM and a logP [7] of 2.5.

Compound `CC(C)c1cc([N+](=O)[O-])cc(C(C)C)c1O` has an IC50 [2] of 1.95 µM and a logP [7] of 4.71.

For `CCCN(CCC)CC(=O)Oc1c(C(C)C)cccc1C(C)C`, the IC50 [1] was “Not Active”.

Compound `COC(=O)c1cccc(C(C)C)c1O` has an IC50 [2] of 39.5 µM.

Work on `CC(C)c1cc(C=O)cc(C(C)C)c1O` yielded an IC50 [2] of 5.8 µM and a logP [7] of 4.3.

With `CC(C)c1cc(NS(C)(=O)=O)cc(C(C)C)c1O` the IC50 [2] was 131 µM and the logP [7] was 3.14.

For `CC(C)c1cc([N+](C)(C)C)cc(C(C)C)c1O.[I-]`, the IC50 [1] was “Not Active”.

For `CC(=O)Nc1cc(C(C)C)c(O)c(C(C)C)c1`, the IC50 [1] was “Not Active”.

`CC(C)c1cc(Cl)cc(C(C)C)c1O` gave an IC50 [2] of 1.44 µM, a Max activation [3] of 37% and an EC50 [4] of 38 µM. For the same compound, the Max potentiation [5] was 205%, the EC50 [6] was 10 µM and the logP [7] was 5.34.

With `CC(C)c1cc(I)cc(C(C)C)c1O` the IC50 [2] was 1.2 µM, the Max activation [3] was 36% and the EC50 [4] was 51 µM. It also gave a Max potentiation [5] of 311%, an EC50 [6] of 12 µM and a logP [7] of 5.75.

With `COS(=O)(=O)c1cc(C(C)C)c(O)c(C(C)C)c1` the IC50 [2] was 9.4 µM and the logP [7] was 3.7.

With `CC(C)c1cccc(C(C)C)c1OC(=O)CN1CCCC1` the IC50 [2] was 6.52 µM.

In the case of `CC(C)c1cc(N(C)C)cc(C(C)C)c1O`, the IC50 [2] is reported as 5.7 µM and the logP [7] is reported as 4.52.

In the case of `CC(C)c1cccc(C(C)C)c1O` [PROPOFOL], the Max activation [3] is reported as 38%, the EC50 [4] is reported as 44 µM and the Max potentiation [5] is reported as 296%. It also gave an EC50 [6] of 8 µM and a logP [7] of 4.33.

Compound `CC(C)c1cccc(C(C)C)c1OC(=O)c1ccccc1` has an IC50 [2] of 15.2 µM.

For `CC(C)c1cccc(C(=O)O)c1O`, the IC50 [1] was “Not Active”.

Work on `COC(CNCC(=O)Oc1c(C(C)C)cccc1C(C)C)OC` yielded an IC50 [2] of 15.6 µM.

Compound `CC(=O)Oc1c(C(C)C)cccc1C(C)C` has an IC50 [2] of 8.5 µM.

For `CCN(CC)CC(=O)Oc1c(C(C)C)cccc1C(C)C`, the IC50 [2] was 21.8 µM.

In the case of `COc1c(C(C)C)cccc1C(C)C`, the IC50 [2] is reported as 37 µM.

In the case of `CC(C)c1cc(N)cc(C(C)C)c1O`, the IC50 [2] is reported as 23.6 µM and the logP [7] is reported as 3.1.

`CC(C)c1cc(NC(=O)C(F)(F)F)cc(C(C)C)c1O` showed an IC50 [2] of 14 µM and a logP [7] of 4.46.

For `CC(C)c1cc(C(=O)c2ccccc2)cc(C(C)C)c1O`, the IC50 [2] was 0.85 µM, the Max activation [3] was 41% and the EC50 [4] was 47 µM. It also gave a Max potentiation [5] of 220%, an EC50 [6] of 9 µM and a logP [7] of 5.91.
